T cruzi growth-1: T. cruzi intracellular proliferation inhibitors, primary screen, cell-based, beta-gal Tulahuen parasites, NIH3T3 host, luminescence | AID 624255, 2012 | actives 5.9% (n = 77,000) | T. cruzi beta-gal in NIH3T3, GalScreen luminescence, 90 h | inhibition, % at 8.34 µM;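 active = mean inhibition above about 93%, with at least 55% of replicates each passing it, limit read from the data, passing the limit was not always enough; inconclusive = only one of those two conditions holds; inactive = neither condition holds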
GASC1 inh: inhibitors of GASC-1 (KDM4C) histone demethylase, primary screen, biochemical, single concentration HTS; Lysine-specific demethylase 4C (Homo sapiens), Q9H3R0; GST-KDM4C 2-372, H3K9me3 peptide, LANCE TR-FRET; inhibition, % at 12.5 µM; actives 0.15% (n = 96,000); AID 720574, 2013;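 active = mean replicate inhibition above about 25%, with at least 55% of replicates also reaching it, limit read from the data, passing the limit was not always enough; inconclusive = only one of those two conditions met; inactive = neither condition met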
Target sequence (Q9H3R0 2-372 limits assumed): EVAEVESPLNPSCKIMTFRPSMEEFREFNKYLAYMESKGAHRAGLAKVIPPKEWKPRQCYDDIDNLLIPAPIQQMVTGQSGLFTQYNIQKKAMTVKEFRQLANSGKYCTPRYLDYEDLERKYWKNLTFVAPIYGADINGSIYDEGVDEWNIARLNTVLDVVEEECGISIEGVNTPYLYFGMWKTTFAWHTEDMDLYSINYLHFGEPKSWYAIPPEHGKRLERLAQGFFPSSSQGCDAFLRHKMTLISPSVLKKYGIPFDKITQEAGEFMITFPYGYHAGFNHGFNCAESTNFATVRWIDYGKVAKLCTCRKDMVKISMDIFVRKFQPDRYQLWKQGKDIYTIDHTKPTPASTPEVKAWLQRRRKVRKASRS
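Test system: N-terminal GST-fused human GASC-1 (KDM4C) fragment, residues 2-372; quantity: GASC-1 enzyme at 10 nM final in reaction; dosing: single dose; schedule: 30 min demethylation and 1 h detection at room temperature; signal: LANCE TR-FRET, excitation 340 nm, emissions 618 and 671 nm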
IDH1 mut inh: inhibitors of IDH1 R132H reductase, primary screen, biochemical, plate reader, single point. inhibition, % at 10 µM. Isocitrate dehydrogenase [NADP] cytoplasmic (Homo sapiens), O75874. actives 0.18% (n = 70,000). diaphorase/resazurin fluorescence, 60 min; in the data active = inhibition above about 34%; inconclusive = no clear call, values can overlap the other calls; inactive = below about 11%;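 also: 0% = DMSO and 100% = no enzyme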
T cruzi growth-2: T. cruzi intracellular proliferation inhibitors, confirmation, cell-based, NIH3T3 host, beta-gal parasite, luminescence, cherry-pick | shares compounds with T cruzi growth-1 | T. cruzi beta-gal in NIH3T3, GalScreen luminescence, 90 h | inhibition, % at 8.35 µM | actives 72% (n = 5,600);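 active = mean replicate inhibition above about 95% and at least 55% of replicates individually reaching it, limit read from the data; inconclusive = only one of the two criteria is met; inactive = neither criterion is met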
T cruzi growth-3: inhibitors of intracellular T. cruzi replication, confirmation, NIH3T3 host cells, beta-gal parasites, cherry-pick, set 2. shares compounds with T cruzi growth-1. T. cruzi beta-gal in NIH3T3, GalScreen luminescence, 90 h. inhibition, % at 2.09 µM. actives 21% (n = 5,600). AID 651740, 2012;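 active = mean inhibition above about 95%, with at least 55% of replicates also reaching it, limit read from the data; inconclusive = meets just one of the two conditions; inactive = meets neither condition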;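 also: plate controls were neutral control median for no effect and positive control median for full effect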
NIH3T3 tox: cytotoxicity in mouse NIH/3T3 fibroblasts, confirmation, cytotoxicity control for T. cruzi proliferation inhibitor project, cell-based, cherry-pick, single point | cytotoxicity (signal decrease), % at 8.35 µM | shares compounds with T cruzi growth-1 | NIH/3T3 viability, CellTiter-Glo ATP luminescence, 90 h | actives 14% (n = 5,600);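 active = mean signal decrease across replicates above about 35% based on untreated-well scatter, with enough replicates individually passing, limit read from the data; inconclusive = no rule stated though some were filed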;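 also: 0% = median of neutral control wells and 100% = median of positive control wells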
NIH3T3 tox 2: NIH/3T3 fibroblast cytotoxicity, confirmation, cytotoxicity control, cell-based, cherry-pick, single point, set 2; shares compounds with T cruzi growth-1; NIH/3T3 viability, CellTiter-Glo ATP luminescence, 90 h; inhibition, % at 24.9 µM; actives 56% (n = 5,600);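 active = mean loss of cell viability signal at or above a set limit, and enough replicates individually reaching it; inconclusive = meets only the mean limit or only the replicate share; inactive = meets neither condition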;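 also: 0% = median of neutral control wells and 100% = median of positive control wells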
The depositor's hits bear a star; ? = inconclusive; nt = no result given. Many of the other results were omitted from the sample, so hits are more common in it than they were.

SMILES	T cruzi growth-1	GASC1 inh	IDH1 mut inh	T cruzi growth-2	T cruzi growth-3	NIH3T3 tox	NIH3T3 tox 2
Cc1sc2ncn(CC(=O)Nc3cccc(C(F)(F)F)c3)c(=O)c2c1-c1ccc(Cl)cc1	nt	nt	-1	nt	nt	nt	nt
COc1ccc(NC(=O)N2CCCCN3[C@H](C2)[C@H](c2ccc(C#CCC(C)C)cc2)[C@@H]3CO)cc1	118*	-1	nt	92	61	14	100*
COc1cccc(C(=O)Nc2ccc3c(c2)C(=O)N(C)C[C@H](OC)[C@H](C)CN(CCc2ccccc2)[C@@H](C)CO3)c1	?	2	0	nt	nt	nt	nt
Cc1noc(C)c1NC(=O)Nc1ccc2c(c1)C(=O)N([C@@H](C)CO)C[C@H](C)[C@@H](CN(C)S(=O)(=O)c1ccc(Cl)cc1)OCCCC[C@@H](C)O2	99*	0	nt	59	10	-2	4
C[C@@H]1CN([C@H](C)CO)C(=O)c2c(c3ccccc3n2C)-c2ccccc2CO[C@@H]1CN(C)Cc1cccnc1	111*	0	2	109*	53	1	51*
C/C=C/c1ccc([C@H]2[C@H](CO)N3CCCCN(C(=O)Nc4ccc(F)cc4)C[C@@H]23)cc1	90	1	nt	nt	nt	nt	nt
CCOC(=O)COc1ccc2c(=O)c(-c3ccccc3OC)c(C(F)(F)F)oc2c1	nt	nt	1	nt	nt	nt	nt
O=C(C1CCC1)N1CCCCN2[C@@H](CO)[C@@H](c3ccc(C#CC4(O)CCCC4)cc3)[C@@H]2C1	?	-1	nt	89	54	5	0
O=C(C1CCCC1)N1CCCCN2[C@H](CO)[C@@H](c3ccc(-c4cccc(F)c4)cc3)[C@H]2C1	111*	nt	nt	104*	17	-1	104*
Cc1cc(Cl)cc(Cl)c1OCC(=O)Nc1cccc(NC(=O)c2ccccc2Cl)c1	nt	nt	0	nt	nt	nt	nt
CC(C)NC(=O)N1CCCCN2[C@@H](CO)[C@H](c3ccc(C#CC4CC4)cc3)[C@@H]2C1	?	0	nt	94	36	-11	22
O=C(COc1cc(Cl)c(Cl)cc1Cl)Nc1ncn[nH]1	nt	nt	0	nt	nt	nt	nt
O=C(CSc1nc2ccccc2s1)Nc1cccc(Cl)c1Cl	nt	nt	0	nt	nt	nt	nt
COc1ccc(NC(=O)CN(c2cc(C)ccc2OC)S(C)(=O)=O)cc1Cl	nt	nt	0	nt	nt	nt	nt
COCC#Cc1ccc([C@@H]2[C@H](CO)N3CCCCN(Cc4cccnc4)C[C@@H]23)cc1	10	-1	nt	nt	nt	nt	nt
Cn1c(SCC(=O)Nc2ccc(C(=O)O)cc2)nnc1-c1ccc(Br)cc1	nt	nt	0	nt	nt	nt	nt
CCC(=O)Nc1ccc2c(c1)OC[C@@H](C)N(CCc1ccccc1)C[C@H](C)[C@@H](OC)CN(C)C2=O	58	1	0	nt	nt	nt	nt
O=C(CCCCC(=O)N/N=C/c1ccc(Br)cc1)NO	nt	nt	0	nt	nt	nt	nt
Cc1ccc(S(=O)(=O)Nc2ccc3c(c2)C(=O)N([C@@H](C)CO)C[C@@H](C)[C@H](CN(C)S(=O)(=O)c2ccc(Cl)cc2)O3)cc1	nt	0	nt	nt	nt	nt	nt
O=S(=O)(Cc1ccccc1)N1CCCCN2[C@H](CO)[C@H](c3ccc(-c4cccnc4)cc3)[C@H]2C1	108*	-1	nt	108*	59	2	27*
COc1ccccc1NC(=O)COc1ccc(Cl)cc1CO	nt	nt	0	nt	nt	nt	nt
Cn1cnc(S(=O)(=O)N[C@@H]2C=C[C@@H](CC(=O)NCC3CCCCC3)O[C@H]2CO)c1	nt	1	1	nt	nt	nt	nt
C[C@@H]1OC(OC[C@H]2O[C@@H](Oc3cc(O)c4c(=O)cc(-c5ccc(O)c(O)c5)oc4c3)[C@H](O)[C@@H](O)[C@@H]2O)[C@H](O)[C@H](O)[C@H]1O (stereo partly specified)	nt	nt	-1	nt	nt	nt	nt
C[C@@H]1CN([C@H](C)CO)C(=O)c2cc(NC(=O)NC3CCCCC3)ccc2O[C@@H]1CN(C)Cc1ccc2c(c1)OCO2	22	1	3	nt	nt	nt	nt
C/C=C/c1ccc2c(c1)O[C@@H](CN(C)C(=O)Nc1cccc(F)c1)[C@H](C)CN([C@@H](C)CO)S2(=O)=O	97*	2	0	84	35	19	63*
SMILES	T cruzi growth-1	GASC1 inh	IDH1 mut inh	T cruzi growth-2	T cruzi growth-3	NIH3T3 tox	NIH3T3 tox 2
COc1ccc(S(=O)(=O)N(C)C[C@H]2OCCCC[C@H](C)Oc3ccc(NS(=O)(=O)c4ccc(F)cc4)cc3C(=O)N([C@H](C)CO)C[C@H]2C)cc1	69	1	nt	nt	nt	nt	nt
O=C(C[C@H]1C[C@@H]2c3cc(NC(=O)c4ccc5c(c4)OCO5)ccc3O[C@@H]2[C@@H](CO)O1)NCc1ccc(Cl)cc1	101*	1	0	101*	56	21	25
OCCN1CCN(C(=S)NCc2ccco2)CC1	nt	nt	-1	nt	nt	nt	nt
C[C@@H]1CCCCO[C@@H](CN(C)S(=O)(=O)c2ccc(F)cc2)[C@H](C)CN([C@@H](C)CO)C(=O)c2cc(NC(=O)Nc3ccc(C(F)(F)F)cc3)ccc2O1	100*	-1	3	109*	114*	-8	12
COc1cccc(NC(=O)N(C)C[C@@H]2Oc3ncc(C#Cc4ccc(F)cc4)cc3C(=O)N([C@H](C)CO)C[C@H]2C)c1	117*	-1	0	108*	102*	5	14
C[C@@H]1CN([C@H](C)CO)S(=O)(=O)c2ccc(-c3ccncc3)cc2O[C@@H]1CN(C)Cc1ccc(Oc2ccccc2)cc1	116*	-2	0	99*	107*	84*	89*
CC=Cc1ccc2n(c1=O)C[C@@H]1[C@@H](CO)[C@H](C(=O)N3CCc4ccccc4C3)[C@H]2N1CC (mixture of isomers)	-71	1	nt	nt	nt	nt	nt
O=C(Nc1ccccc1F)N1CCCCN2[C@H](CO)[C@@H](c3ccc(/C=C/c4ccccc4)cc3)[C@H]2C1	104*	-2	nt	97*	61	59*	105*
C[C@@H]1CCCCO[C@@H](CN(C)CC2CCCCC2)[C@H](C)CN([C@@H](C)CO)C(=O)c2cc(NS(=O)(=O)c3ccc(Cl)cc3)ccc2O1	102*	0	1	105*	94	26	106*
O=C(C[C@H]1CC[C@H]2[C@@H](COC[C@H](O)CN2Cc2cccc(C(F)(F)F)c2)O1)NCc1ccc(Cl)cc1	128*	-1	nt	107*	54	25	?
